MPTP inh – permeability transition pore inhibition | isolated mouse mitochondria, Ca2+ swelling absorbance, 30 min | inhibition, % at 10 µM | 1.4% of 360,000 active | AID 602449;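 active = inhibition of 50% or more, scaled per plate between neutral and stimulator controls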
MT1-MMP act inh – blocks activation of human MT1-MMP; AID 651647; 0.061% of 360,000 active; P50281; GFP/RFP ratio change, % at 20 µM; HT1080 RFP-PRO-GFP cells, GFP/RFP ratio fluorescence, overnight; percent of plate control window, DMSO zero;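 active = GFP/RFP ratio change of at least 30% with cell ATP level not reduced by more than half and red fluorescence within 50% of control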
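Read-out: GFP/RFP fluorescence ratio; Test system: RFP-PRO-GFP reporter HT1080 cells; Compound dosing: single-point 20 µM compound, 1% DMSO; Times: overnight compound exposure at 37 °C.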
SKN-1 inh – inhibitors of C. elegans SKN-1 | inhibition, % at 21.8 µM | 0.49% of 360,000 active | C. elegans VP596 Pgst-4::GFP/RFP ratio, acrylamide-induced, 24 h;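 active = interference check ratio from 0.5 to 1.5 plus GFP to RFP signal ratio inhibition reaching or exceeding a fixed threshold, cut at about 30% in these data, passing the limit was not always enough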
ATG4B inhibitor – inhibitors of human ATG4B cysteine protease. ATG4B cleavage of LC3-PLA2, NBD-HPC fluorescence, 1 h. 0.51% of 340,000 active. inhibition, % at 8.33 µM. Q9Y4P1; in the data active = inhibition above about 40%
Target sequence (Q9Y4P1 whole entry, looked up): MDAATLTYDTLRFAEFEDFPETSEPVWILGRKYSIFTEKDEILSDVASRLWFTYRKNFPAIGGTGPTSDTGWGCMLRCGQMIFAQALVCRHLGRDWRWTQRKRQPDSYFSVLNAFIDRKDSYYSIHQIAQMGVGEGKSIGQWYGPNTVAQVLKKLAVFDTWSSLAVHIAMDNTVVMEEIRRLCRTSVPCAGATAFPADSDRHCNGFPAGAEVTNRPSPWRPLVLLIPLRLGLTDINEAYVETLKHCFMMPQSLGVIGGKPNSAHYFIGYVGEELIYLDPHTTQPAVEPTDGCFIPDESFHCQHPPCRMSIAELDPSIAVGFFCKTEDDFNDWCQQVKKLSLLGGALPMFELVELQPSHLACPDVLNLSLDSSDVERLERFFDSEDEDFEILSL
ATG4B conf – ATG4B (human) inhibition, single-dose confirmed; shares compounds with ATG4B inhibitor; 92% of 320 active; AID 504757; inhibition, % at 8.33 µM; ATG4B protease fluorescent substrate cleavage assay; in the data active = inhibition above about 39%
PLA2 ctr – PLA2 (human) inhibition in ATG4B counter-screen; shares compounds with ATG4B inhibitor; inhibition, % at 8.33 µM; 66% of 1,600 active; purified PLA2, NBD-C6-HPC fluorescence, 45 min; in the data active = inhibition above about 50%
Target sequence (P04054 whole entry, looked up): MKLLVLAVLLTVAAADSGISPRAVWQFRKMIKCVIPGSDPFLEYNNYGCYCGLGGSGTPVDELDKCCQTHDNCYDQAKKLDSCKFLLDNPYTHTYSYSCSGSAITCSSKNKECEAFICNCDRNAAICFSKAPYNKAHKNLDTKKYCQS
Large screens that a line does not name were inactive (follow-up assays come after a bar, where shown). A selection: hits, their analogues and other compounds. The true share with any hit is near 2.3%.

COc1ccc(-c2cc(C(F)(F)F)nc(SCc3cccc(C(=O)O)c3)n2)cc1	ATG4B inhibitor 44 | PLA2 ctr 56
O=C(N/N=C/c1coc2ccccc2c1=O)c1cccc([N+](=O)[O-])c1	ATG4B inhibitor 45.9 | PLA2 ctr inactive
N#Cc1ccccc1	none
CCOC(=O)Cc1nnc(Nc2cc(C)ccc2C)c2ccccc12	none
Cc1c(Cl)cccc1NC(=S)NCCc1ccc(S(N)(=O)=O)cc1	none
Oc1ccc(C2C(c3ccccc3)=NN=C(c3ccc(Cl)cc3)N2O)c(O)c1 (stereo not drawn)	ATG4B inhibitor 60 | PLA2 ctr 76
COc1ccccc1OCc1ccc(C(=O)n2nc(C)c(Cl)c2C)o1	ATG4B inhibitor 75 | PLA2 ctr 77
CCCCCn1c(N)c(-c2nc3ccccc3o2)c2c([N+](=O)[O-])nn(C)c(=O)c21	none
O=C(c1ccc(Cl)cc1)c1oc2ccccc2c1CS(=O)(=O)c1ccccc1	ATG4B inhibitor 43 | PLA2 ctr inactive
COc1ccccc1CNC(=O)c1ccccc1OCc1ccc(F)cc1	ATG4B inhibitor 44 | ATG4B conf 75 | PLA2 ctr inactive
O=C(NCc1cccc(Cl)c1)NCc1cccc(Cl)c1	ATG4B inhibitor 73 (no result: MT1-MMP act inh) | PLA2 ctr 77
CN=c1scc(-c2ccccc2F)n1/N=C/c1ccc(O)c(O)c1O	none
OCC1OC(n2cnc3ccccc32)CC1O (stereo not drawn)	none
Cc1c(Cl)cccc1NC(=S)NCc1ccc(Cl)cc1	ATG4B inhibitor 70 | PLA2 ctr 81
Cc1cccc(Cc2cnc(N3C(=N)SC(c4ccccc4)C3=O)s2)c1 (stereo not drawn)	ATG4B inhibitor 50 | PLA2 ctr inactive
CC(=O)c1ccc(OCc2cc(C(=O)N(C)CCOc3ccc(C)cc3)no2)cc1	none
Fc1ccc(CNC(=S)NCc2cccc(Cl)c2)cc1	ATG4B inhibitor 79 | PLA2 ctr 86
S=C(NCCc1ccc(Cl)cc1)NCc1ccccc1	ATG4B inhibitor 64 | PLA2 ctr 73
COc1cc(C(=O)N/N=C/c2coc3ccc(Cl)cc3c2=O)ccc1O	ATG4B inhibitor 50.5 | ATG4B conf inactive | PLA2 ctr inactive
Cn1c(=O)c2c(nc(NCc3ccco3)n2C)n(C)c1=O	none
Cc1c(Cl)cccc1NC(=S)NCc1ccccc1	ATG4B inhibitor 54 | PLA2 ctr 70
COc1cc(/C=C2/C(=N)N3C=CSC3=NC2=O)ccc1OCCCOc1c(C)cccc1C	ATG4B inhibitor 48.6 | ATG4B conf 57.3 | PLA2 ctr inactive
O=C(N/N=C/c1ccc(-c2ccc(Cl)c(C(=O)O)c2)o1)c1cc2c(ccc3ccccc32)o1	ATG4B inhibitor 42.4 | PLA2 ctr 63.1
Cc1oc(-c2ccccc2Cl)nc1CS(=O)CC(=O)NCc1ccccc1Cl (stereo not drawn)	ATG4B inhibitor 45.6 | ATG4B conf 59.9 | PLA2 ctr inactive
CSc1nc2cc(Oc3cccc(Cl)c3Cl)c(Cl)cc2[nH]1	ATG4B inhibitor 65.0 | PLA2 ctr 77.1
Cn1nc(C(C)(C)C)cc1C(=O)N1CCCCC1c1cc(C(=O)Nc2ccc(F)c(Cl)c2)no1 (stereo not drawn)	none (no result: ATG4B inhibitor)
O=C(Nc1sc(-c2ccccc2)cc1C(=O)O)c1ccccc1	ATG4B inhibitor 67.7 | PLA2 ctr 81.0
CC(OC(=O)c1cc(Br)ccc1O)C(=O)NC1(C#N)CCCCC1 (stereo not drawn)	none
COc1ccc(-c2oc3ccccc3c2C#CC(C)(C)O)cc1	none
Cc1cc(C(=O)N/N=C/c2cc(Br)cc(Br)c2OC(=O)c2cccc(F)c2)n[nH]1	ATG4B inhibitor 44.0 | PLA2 ctr inactive
O=C1NC[C@@H](CCCCN2C[C@H](Cc3ccccc3)N(CC3CCCCC3)C(=O)C2=O)N(CC2CCCCC2)C1=O	none (no result: ATG4B inhibitor)
CCOC(=O)C1=NNC(C(=O)c2ccccc2)C1c1ccc(Cl)cc1 (stereo not drawn)	none
O=C(Cn1nnc(-c2ccc(S(=O)(=O)N3CCCC3)cc2)n1)Nc1ccccc1-n1cccc1	ATG4B inhibitor 54.4 | PLA2 ctr 61.8
COc1ccc2c(c1OC)C(=O)OC2Nc1nc(-c2ccc(-c3ccccc3)cc2)cs1 (stereo not drawn)	SKN-1 inh 65, ATG4B inhibitor 64 | ATG4B conf 39 | PLA2 ctr inactive
Cc1ccc(Nc2nc(N)nc(CSc3ncccn3)n2)cc1	none
O=C(COC(=O)c1cc[n+]([O-])cc1)Nc1cccc(F)c1	none
Cc1n[nH]c(=O)c2c(NC(=O)CSc3nc4ccccc4c(=O)n3-c3ccc(OC(F)F)cc3)oc(C)c12	ATG4B inhibitor 41 | PLA2 ctr 75
O=C(CCN1C(=O)/C(=C/c2ccccc2Cl)SC1=S)Nc1ccccc1C(=O)O	SKN-1 inh 39, ATG4B inhibitor 58 | PLA2 ctr 51
O=S(=O)(c1ccc(F)cc1)c1nc(-c2ccccc2F)oc1N1CCCCC1	ATG4B inhibitor 43.5 | ATG4B conf 65.1 | PLA2 ctr inactive
COc1ccc(C)cc1S(=O)(=O)NCc1ccccn1	none (no result: ATG4B inhibitor)
Cc1c(Cl)cccc1NC(=S)NC1CCN(Cc2ccccc2)CC1	ATG4B inhibitor 48 | PLA2 ctr 58
O=C(Nc1c(Cl)cccc1Cl)c1cc(-c2ccco2)on1	ATG4B inhibitor 43.3 | ATG4B conf 66.5 | PLA2 ctr inactive
S=C(NCc1ccccc1)NCc1cccc(Cl)c1	ATG4B inhibitor 64 | PLA2 ctr 78
CO/N=C/C=C1/N(C)c2ccccc2C1(C)C	none
COc1ccc(C2c3[nH]c4ccccc4c3C[C@H]3C(=O)N(c4ccccc4C(=O)N4CCC[C@H]4C(=O)O)C(=O)N23)cc1 (stereo partly drawn)	none
Cc1c(Cl)cccc1NC(=S)NCCc1ccc(F)cc1	ATG4B inhibitor 71 | PLA2 ctr 77
Cc1c(Cl)cccc1NC(=S)N1CCCN(Cc2ccc(F)cc2)C1	ATG4B inhibitor 52 | PLA2 ctr 55
C/C(CCc1ccc2c(c1)OCO2)=N\N=C1\NC(=O)CC(C(=O)Nc2ccc(Cl)cc2)S1 (stereo not drawn)	none
Cc1ccc(Oc2cc(NC(=O)CCCn3nc([N+](=O)[O-])cc3C)cc([N+](=O)[O-])c2)cc1	ATG4B inhibitor 67.4 | PLA2 ctr 64.6
O=C(COc1ccccc1-c1ccccc1)NCc1cccc(Cl)c1	ATG4B inhibitor 56 | ATG4B conf 57 | PLA2 ctr inactive
O=C1N(Cc2ccccc2)c2ccc(Br)cc2[C@]12C[C@H](O)CO2	none (no result: ATG4B inhibitor)
O=C(CCCN1C(=O)/C(=C/c2ccccc2Cl)SC1=S)NNC(=O)c1ccccc1	ATG4B inhibitor 50 | ATG4B conf 55 | PLA2 ctr inactive
Oc1ccccc1C1CCCCC1c1ccccc1 (stereo not drawn)	ATG4B inhibitor 51.9 | PLA2 ctr inactive
Cn1ccnc1C(O)(c1ccccc1)c1ccccc1	none
COc1cc(C2c3c(oc4ccccc4c3=O)C(=O)N2c2nccs2)ccc1O (stereo not drawn)	none

Screens from PubChem.
